# Rows were chosen to be rich in hits. Some 1.3% of all compounds tested hit in one or more screens of this group.
# Efflux pump mplx: antifungal efflux pump inhibition, Nile Red retention; S. cerevisiae Candida pump triplex; inhibition, % at 10 µM; hit rate 0.44% among 330,000;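 active means plate passing quality check with inhibition over a set limit, or well fluorescence over plate mean plus 4 SD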;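 further: Nile Red retained in pooled yeast measured as flow cytometry median fluorescence; higher means more Nile Red kept so more efflux inhibition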
# TAG inh: reduces triacylglycerol accumulation in H9c2 cells | Nile Red lipid (TAG) fluorescence; cells loaded with 200 µM oleic acid | inhibition, % at 12.5 µM | hit rate 0.66% among 230,000 | AID 651582;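 active means pattern-corrected inhibition of lipid staining of at least 50% with the nuclear-stain viability signal not falling by more than 50%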
# MT1-MMP act inh: blocks activation of human MT1-MMP; HT1080 RFP-PRO-GFP cells, GFP/RFP ratio fluorescence, overnight; percent of plate control window, DMSO zero; GFP/RFP ratio change, % at 20 µM; hit rate 0.061% among 360,000;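 active means GFP/RFP ratio change of at least 30% with cell ATP level not reduced by more than half and red fluorescence within 50% of control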
#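 Assay system: RFP-PRO-GFP reporter HT1080 cells; read-out basis: GFP/RFP fluorescence ratio; benchmarks: DMSO wells and RFP-L50D-GFP cells; doses: 20 µM single dose, 1% DMSO; schedule: overnight cell settling, then overnight compound exposure, 37 °C, 5% CO2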
# HGIII-sPLA2 inh: Blocks human group III sPLA2 activity | QFRET BODIPY PC-A2 liposome hydrolysis, fluorescence | Q9NZ20 | AID 743126 | hit rate 0.56% among 370,000 | inhibition, % at 12.2 µM;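 active means inhibition above mean plus 3 SD of compounds lying within the high and low control bounds, cut at about 19% in these data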
# Target sequence (Q9NZ20 whole entry, looked up): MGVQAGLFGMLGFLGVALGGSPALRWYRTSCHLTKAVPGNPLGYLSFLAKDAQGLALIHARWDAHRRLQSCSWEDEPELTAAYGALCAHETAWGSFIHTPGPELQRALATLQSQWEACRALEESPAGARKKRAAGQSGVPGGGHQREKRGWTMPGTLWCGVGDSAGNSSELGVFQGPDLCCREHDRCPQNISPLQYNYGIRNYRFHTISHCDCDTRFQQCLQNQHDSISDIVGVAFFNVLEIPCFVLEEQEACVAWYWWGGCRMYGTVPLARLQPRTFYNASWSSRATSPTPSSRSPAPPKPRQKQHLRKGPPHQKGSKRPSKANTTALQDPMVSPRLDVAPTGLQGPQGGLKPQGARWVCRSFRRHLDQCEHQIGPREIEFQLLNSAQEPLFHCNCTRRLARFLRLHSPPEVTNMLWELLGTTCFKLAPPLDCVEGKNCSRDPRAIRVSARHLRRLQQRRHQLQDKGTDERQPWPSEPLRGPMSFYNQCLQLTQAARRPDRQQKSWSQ
# hGIII sPLA2 conf: human GIII-sPLA2 inhibition, confirmation. shares compounds with HGIII-sPLA2 inh. recombinant hGIII-sPLA2, BODIPY PC-A2 QFRET fluorescence. hit rate 34% among 2,000. inhibition, % at 12.2 µM;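 active means mean inhibition across triplicates above the hit cutoff set in the earlier primary screen, cut at about 19% in these data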
# BODIPY interf: counter-screen for HGIII-sPLA2 inhibitors: 535nm fluorescence interference | AID 743282 | BODIPY FL product fluorescence interference, QFRET | inhibition, % at 12.2 µM | hit rate 8.5% among 2,000 | shares compounds with HGIII-sPLA2 inh;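 active means average inhibition above the solvent-only control mean plus 3 SD, cut at about 6% in these data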
# 535nm interf DR: counter-screen for HGIII-sPLA2 inhibitors: 535nm fluorescence interference, dose response. shares compounds with HGIII-sPLA2 inh. BODIPY FL product fluorescence interference, cell-free. IC50, µM. 240 tested, under 10 active. AID 743455;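 active means IC50 at or below 10 µM; inactive means IC50 above 10 µM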
# Hits are given with their value; i = inactive; nt = no result shown; ! = a repeat was not active.
SMILES,Efflux pump mplx,TAG inh,MT1-MMP act inh,HGIII-sPLA2 inh,hGIII sPLA2 conf,BODIPY interf,others
O=C(CN1C(=O)/C(=C/c2ccccc2)SC1=S)NNC(=O)c1ccccc1O,i,i,i,20,i,i,
CC(=O)C1=C(O)C(=O)N(c2ccc(S(=O)(=O)Nc3nccs3)cc2)C1c1ccc(F)cc1 (configuration not stated),i,i,i,i,nt,nt,
Nc1ccc(O)c2c(=O)cc(-c3ccccc3Cl)oc12,i,i,i,27,42,i,
CN(C)CCNc1ccc(CO)c2sc3ccc(O)cc3c(=O)c12,nt,i,i,i,nt,nt,
COc1ccc(C(=O)c2coc(-c3ccccc3C(=O)O)c2C(=O)O)cc1,i,nt,i,19,i,i,
O=C(c1ccc(-c2cc(O)c3ncccc3c2)cc1)N1CCNCC1,i,i,i,23,i,i,
COc1cc(/C=C2\SC(=Nc3ccccc3)NC2=O)cc(Cl)c1O,i,nt,i,i,nt,nt,
Cc1ccc(-n2c(Cc3cccs3)nnc2SCc2ccc(C#N)cc2)cc1,nt,nt,nt,i,nt,nt,
CC(C)(C)c1ccc(-c2cc(NC(=O)Cc3c[nH]c4ccccc34)ccc2Nc2cccnc2)cc1,nt,nt,nt,i,nt,nt,
Cc1cccc(C)c1Nc1nnc(SCc2cc([N+](=O)[O-])cc3c2OCOC3)s1,i,nt,i,i,nt,nt,
O=C(Nc1ccc(Cl)cc1)c1cccs1,i,i,i,i,nt,nt,
Cc1ccc(S(=O)(=O)N2CC3(O)CN(C(=O)OC(C)C)N(C(=O)OC(C)C)CC3(OC(=O)NC3CCCC3)C2)cc1 (configuration not stated),nt,i,i,i,nt,nt,
Cc1ccc(C(=O)NC(=S)Nc2c(C)ccc3nsnc23)cc1,i,nt,i,23,i,i,
N#CNc1nc(O)cc(=O)[nH]1,i,nt,i,nt,nt,nt,
CC1CCN(CC(=O)Nc2cc(C(F)(F)F)ccc2Cl)CC1,i,nt,i,21,i,i,
O=C(O)Cc1sc(N/N=C\c2ccncc2)nc1-c1ccccc1,i,i,i,26,i,i,
NNC(=O)/C(=N/Nc1ccccc1)S(=O)(=O)c1ccc(Cl)cc1,i,nt,i,35,47,i,535nm interf DR=i
CCOc1ccc(Cl)cc1-c1cc(C(=O)NCC2CCCCC2)[nH]n1,nt,i,i,i,nt,nt,
Cc1ccc(C)c(C(=O)CCC(=O)Nc2ccc(N3CCN(C)CC3)cc2C)c1,i,i,i,i,nt,nt,
Cc1ccc(C2CCN(C(=S)NC(C)C)C2)cc1 (configuration not stated),i,i,i,23,i,i,
O=C(OCc1ccccc1)c1cn(-c2ccccc2)nc1-c1ccncc1,i,nt,i,i,nt,nt,
COc1ccc(CN2CN3Cc4ccc(C)cc4C3CS2(=O)=O)cc1 (configuration not stated),nt,nt,nt,i,nt,nt,
CC(C)Oc1ccc(/C=N/NC(N)=S)cc1,i,nt,i,i,nt,nt,
O=C(NCCc1cccc(F)c1)/C(=C/c1cccnc1)NC(=O)c1ccccc1,i,nt,i,i,nt,nt,
CCOC(=O)C1Nc2ccc(C(F)(F)F)cc2C2c3ccccc3CC12 (configuration not stated),i,i,i,i,nt,nt,
SMILES,Efflux pump mplx,TAG inh,MT1-MMP act inh,HGIII-sPLA2 inh,hGIII sPLA2 conf,BODIPY interf,others
CC(=O)Nc1ccc(S(=O)(=O)NC2=C(N3CCN(Cc4ccccc4)CC3)C(=O)c3ccccc3C2=O)cc1,i,i,i,21!,25,i,
CCOc1ccc(NC(=O)/C=C/c2ccc(OC)cc2)c([N+](=O)[O-])c1,i,nt,i,26,i,i,
c1nc(NCC2CC2)c2cc(-c3ccc4c(c3)OCO4)ccc2n1,nt,nt,nt,i,nt,nt,
CCOC(=O)c1c(C)[nH]c(C(=O)COC(=O)/C=C/c2cccc(OC)c2OC)c1C,i,nt,i,i,nt,nt,
O=C1CCCN1c1nccs1,i,i,i,20,i,i,
COc1ccccc1C(O)c1ncc(-c2cccc3ccccc23)[nH]1 (configuration not stated),nt,i,i,i,nt,nt,
CCCCCC(=O)NNC(=S)NC(=O)c1ccccc1[N+](=O)[O-],i,i,i,21,33,i,535nm interf DR=i
CCOC1(C)OCC(=O)[C@]2(CCC3C4CCC5=CC(=O)C=CC5(C)C4C(=O)CC32C)O1 (some centres not stated),i,nt,i,19,i,i,
CC(=O)N1N=C(c2ccc(C(C)(C)C)cc2)OC1(C)C,i,nt,i,20,i,i,
O=C1C=C(c2ccc(CO)cc2)C[C@@H](c2ccc3c(c2)OCO3)C1,i,i,i,i,nt,nt,
CC(C)N1CCCCC(NC(=O)c2ccc(Br)cc2)C1=O (configuration not stated),nt,nt,nt,i,nt,nt,
O=C(Nc1ccc(Cl)cc1C(=O)N1CCOCC1)c1ccco1,i,nt,i,20,i,i,
O=C(O)c1ccc(Cl)cc1NC(=O)C1CCN(S(=O)(=O)c2cccs2)CC1,nt,i,i,i,nt,nt,
Cc1ccccc1Nc1nc(N)nc(CCl)n1,i,i,i,20,i,i,
O=C(NCCc1ccc(Cl)cc1)c1ccc2c(c1)ncn2C1CCCCC1,nt,nt,nt,i,nt,nt,
COc1cccc(/C=N/NC(=O)C(=O)Nc2ccccc2OC(F)(F)C(F)F)c1,i,nt,i,21,i,i,
COc1ccccc1/C=C/C=N/NC(=O)c1ccccn1,i,i,i,20,i,i,
CCn1c(=N)n(CC(O)c2ccco2)c2ccccc21 (configuration not stated),i,nt,i,i,nt,nt,
COc1ccc(-c2ccc3[nH]c4c(c3c2)CCN2C(=O)[C@@H]([C@H](C)O)[C@@H](N(C)C(=O)Nc3ccccc3)C[C@@H]42)cc1,nt,i,i,i,nt,nt,
O=C(NC(=S)Nn1cnnc1)c1cccc(Br)c1,i,nt,i,22,i,i,
Cc1cc(S(=O)(=O)N(Cc2ccccc2Cl)c2ccc3c(c2)CCC3)ccc1-n1cnnn1,i,nt,i,20,i,i,
O=C(OC12CCCN(C1)/C(=C/c1cccc(Cl)c1)C2)c1ccno1 (configuration not stated),nt,nt,nt,i,nt,nt,
CCCCCOc1ccc(/C=c2\sc3nc(=O)c(-c4ccccc4)nn3c2=O)cc1OC,i,nt,i,i,nt,nt,
CC(C)(C)c1csc(NNC(=O)c2ccc(Cl)cc2)n1,i,i,i,34,45,i,535nm interf DR=i
CC(=O)Nc1ccccc1NC(=O)c1cccc2ccccc12,i,i,i,22,i,i,
SMILES,Efflux pump mplx,TAG inh,MT1-MMP act inh,HGIII-sPLA2 inh,hGIII sPLA2 conf,BODIPY interf,others
CC1CN(Cc2ccccc2)c2ccccc2NC1=S (configuration not stated),i,nt,i,21,22,i,
N#Cc1cccc(S(=O)(=O)NCC(=O)NCc2ccc3c(c2)OCO3)c1,i,i,i,i,nt,nt,
N#C/C(=C\c1ccc(-c2ccc(Br)cc2)o1)C(=O)NCCc1c[nH]c2ccccc12,i,nt,i,i,nt,nt,
COc1cc(OC)cc(-c2c(-c3cccs3)c3cc(-c4cccc5[nH]ccc45)ccc3n2C)c1,i,nt,i,29,i,9.8,
CN(C)CCOc1ccc(-c2c(-c3ccsc3)sc3ccccc23)cc1,i,i,i,i,nt,nt,
Cc1ccc(C(=O)NCC(=O)NCC(=O)OCC(=O)c2ccc(F)cc2)cc1,i,nt,i,27,i,i,
COC(=O)Cc1ccc(NC(=O)c2ccc(NC(=O)c3ccco3)cc2)cc1,i,nt,i,i,nt,nt,
